Source: ChEMBL document CHEMBL3751667, “Carbamate substituted 2-amino-4,6-diphenylpyrimidines as adenosine receptor antagonists” (Bioorg Med Chem Lett, 2016)
≈ marks a conversion by molar mass, not a printed value. Calls of active or inactive are those of the source. The rule behind the calls is not given here.

Assays:
[1] = biological target: Adenosine receptor A2a (Rattus norvegicus, UniProt P30543); assay: Displacement of [3H]NECA from adenosine A2A receptor in Sprague-Dawley rat striatal membrane after 1 hr by scintillation counting; set-up: species or system Striatum
Adenosine receptor A2a, sequence (P30543 whole entry): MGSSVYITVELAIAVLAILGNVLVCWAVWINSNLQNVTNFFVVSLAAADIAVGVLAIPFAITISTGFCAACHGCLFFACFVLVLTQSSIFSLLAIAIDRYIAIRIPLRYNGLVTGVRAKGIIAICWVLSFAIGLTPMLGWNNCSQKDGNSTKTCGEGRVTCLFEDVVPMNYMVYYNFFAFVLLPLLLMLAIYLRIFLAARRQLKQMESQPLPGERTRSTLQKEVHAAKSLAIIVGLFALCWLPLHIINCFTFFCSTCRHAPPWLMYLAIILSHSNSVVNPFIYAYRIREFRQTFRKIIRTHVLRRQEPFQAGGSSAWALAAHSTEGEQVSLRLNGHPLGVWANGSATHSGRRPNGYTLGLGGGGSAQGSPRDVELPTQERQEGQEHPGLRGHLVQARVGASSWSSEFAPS

[2] = biological target: T1, Adenosine receptor A1 (Rattus norvegicus, UniProt P25099); assay: Displacement of [3H]DPCPX from adenosine A1 receptor in Sprague-Dawley rat whole brain after 1 hr by scintillation counting
T1 sequence (P25099 whole entry): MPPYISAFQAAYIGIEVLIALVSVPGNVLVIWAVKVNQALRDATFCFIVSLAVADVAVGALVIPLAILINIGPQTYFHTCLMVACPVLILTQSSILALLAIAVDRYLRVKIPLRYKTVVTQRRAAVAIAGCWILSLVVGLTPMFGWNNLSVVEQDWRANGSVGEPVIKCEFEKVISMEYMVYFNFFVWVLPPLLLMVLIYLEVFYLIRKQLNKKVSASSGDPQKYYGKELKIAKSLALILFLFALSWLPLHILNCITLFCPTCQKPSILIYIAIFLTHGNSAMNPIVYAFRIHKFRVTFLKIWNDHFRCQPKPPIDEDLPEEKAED

[3] = species: Rattus norvegicus; assay: Selectivity ratio of Ki for adenosine A2A receptor in Sprague-Dawley rat striatal membrane to Ki for adenosine A1 receptor in Sprague-Dawley rat whole brain
In short: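 Index calculated as A2A Ki divided by A1 Ki. Both Ki values come from radioligand binding assays and are given as the mean ± SEM of duplicate determinations.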

[4] = tested on: Rattus norvegicus; assay: Reversal of haloperidol-induced catalepsy in Sprague-Dawley rat at 0.4 to 2 mg/kg, ip after 60 mins relative to control; format: functional, organism-based
In short: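 Sprague–Dawley rats, drug naïve, three groups; all given haloperidol 5.0 mg/kg i.p. to induce catalepsy. Thirty minutes later: DMSO (control) or test compound at 0.4 or 2 mg/kg. Catalepsy scored by standard bar test 60 minutes after first injection; compared with haloperidol + vehicle group by one-way ANOVA and Dunnett's post test.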

[5] = n-octanol-potassium phosphate buffer partition coefficient, log D of the compound at pH 7.4 by shake flask method; format: physicochemical
In short: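 Shake flask method; hydrophilic phase potassium phosphate buffer pH 7.4, hydrophobic phase n-octanol.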

[6] = Solubility of the compound at 4.5 mg after 24 hrs by HPLC analysis; format: physicochemical
In short: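 Water solubility: excess compound shaken in water at 37 °C.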

Row | Structure (SMILES) | Ki [1] [nM] | Ki [2] [nM] | Ratio Ki [3] | Activity [4] | logD [5] | solubility at 24 h [6] [µM]
1 | CN(C)C(=O)Oc1cccc(-c2cc(-c3ccccc3)nc(N)n2)c1 | 51.9 | 2.06 | 25 |  |  | 
2 | CCN(CC)C(=O)Oc1cccc(-c2cc(-c3ccccc3)nc(N)n2)c1 | 22.8 | 0.468 | 49 |  |  | 
3 | Nc1nc(-c2ccccc2)cc(-c2cccc(OC(=O)N3CCCC3)c2)n1 | 24.8 | 0.835 | 30 |  |  | 
4 | Nc1nc(-c2ccccc2)cc(-c2cccc(OC(=O)N(c3ccccc3)c3ccccc3)c2)n1 | 451 | 10.7 | 42 |  |  | 
5 | Nc1nc(-c2ccccc2)cc(-c2cccc(OC(=O)N3CCOCC3)c2)n1 | 3.5 | 2.65 | 1.3 | Active |  | 
6 | CC(C)N(C(=O)Oc1cccc(-c2cc(-c3ccccc3)nc(N)n2)c1)C(C)C | 12.1 | 0.175 | 69 |  |  | 
7 | Nc1nc(-c2ccccc2)cc(-c2cccc(OC(=O)N3CCCCC3)c2)n1 | 8.94 | 1.95 | 4.6 |  |  | 
8 | CN(C(=O)Oc1cccc(-c2cc(-c3ccccc3)nc(N)n2)c1)c1ccccc1 | 39.9 | 1.07 | 37 |  |  | 
9 | CN1CCN(C(=O)Oc2cccc(-c3cc(-c4ccccc4)nc(N)n3)c2)CC1 | 1.58 | 2.04 | 0.8 | inactive | 4.03 | 0.22 (≈ 0.0857 µg/mL)
